# According to ChEMBL document CHEMBL3593178, “Synthesis and evaluation of hedgehog signaling inhibitor with novel core system” (Bioorg Med Chem, 2015):
# Assays:
# [1] = In vivo inhibition of Gli1 mRNA expression in mouse bearing human PAN-04 cells assessed as expression level at 25 mg/kg, po bid after 24 hrs by qPCR analysis relative to control; type: functional
# In short: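 Nude mice bearing human primary pancreatic tumor PAN-04 given compound orally twice daily at 25 mg/kg; tumors excised 24 h after first dose, stored in RNAlater; mouse stromal Gli1 mRNA quantified with mouse Gli1 and mouse GAPDH probe sets; expressed relative to controls.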
# [2] = Inhibition of hedgehog signaling pathway in mouse NIH/3T3 cells after 48 hrs by Gli-luciferase reporter gene assay; type: cell-based; conditions: NIH3T3, 48 h
# In short: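 NIH3T3 cells stably carrying Gli-luciferase reporter, kept in DMEM/10% FBS with 500 µg/mL G418, seeded at 7.5 × 10³ cells/well on collagen-coated plates overnight at 37 °C, 5% CO2; then recombinant mouse Shh-N plus compound (final 0.03–1000 nM, 5.8% FBS), n = 4 wells, 48 h; luciferase read with Bright-Glo; 0.1% DMSO ± 1 µg/mL Shh-N as controls; IC50 mean of four.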
# [3] = AUC (0 to 8 hrs) in non-fasted mouse at 10 mg/kg, po cassette dosing by LC/MS/MS analysis; type: ADME, organism-based; set-up: dose 10 mg/kg, time < 8 hr, route oral; conditions: in vivo
# In short: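 Single 10 mg/kg oral cassette dose to nonfasted mice; blood sampled, plasma separated by centrifugation, deproteinized with MeCN containing internal standard, supernatant diluted in 10 mmol/L HCOONH4/0.2% formic acid–MeCN with 0.2% formic acid (9:1), recentrifuged, concentrations quantified by LC/MS/MS; AUC from 0 to 8 h.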
Structure (SMILES),Gli1 mRNA expression relative to control [1] [%],IC50 [2] [nM],AUC(0-t) at 8 h [3] [ng·h/mL]
CCc1nc2c(cc1NC(=O)c1ccccc1)c(OCC(F)(F)F)c(C(=O)NC1CCN(C(=O)CO)CC1)n2C,24,3.6,10800
CCc1cc2c(nc1NC(=O)c1ccccc1)c(OCC(F)(F)F)c(C(=O)NC1CCN(C(=O)CO)CC1)n2C,87,3.9,984
CCc1nc2c(c(OCC(F)(F)F)c(C(=O)NC3CCN(C(=O)CO)CC3)n2C)c(=O)n1CC(=O)c1ccccc1,,6.2,
CCc1cc2c(c(OCC(F)(F)F)c(C(=O)NC3CCN(C(=O)CO)CC3)n2C)c(=O)n1CC(=O)c1ccccc1 [TAK-441],4,4.4,28300
CCc1cc2c(cc1NC(=O)c1ccccc1)c(OCC(F)(F)F)c(C(=O)NC1CCN(C(=O)CO)CC1)n2C,50,2.6,1270
CCc1nc2c(cc1CC(=O)c1ccccc1)c(OCC(F)(F)F)c(C(=O)NC1CCN(C(=O)CO)CC1)n2C,,46,
CCc1nc2c(nc1NC(=O)c1ccccc1)c(OCC(F)(F)F)c(C(=O)NC1CCN(C(=O)CO)CC1)n2C,57,3.1,925
